# What was measured:
# 5-HT2A-RLuc = assay: BRET association assay, 5-HT2A-RLuc and mVenus-nanobody; type: cell-based; conditions: 5-HT at 1μM or above
# MRGPRX2 = assay: Transcription factor reporter primary screen; type: cell-based; conditions: MRGPRX2 activated by (+)-morphine, 4 hrs post-ligand addition
# 5-HT2A-Gαq = 5-HT2A-Gαq (Homo sapiens, UniProt P28223+P50148); assay: Saturation radioligand binding assay with [3H]LSD
# R7 tTA = assay: tTA reporter assay; type: cell-based; conditions: increasing concentrations of DOX
# Procedure, shortened: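 Six hours after transfection, cells were washed and dissociated with versene. They were resuspended in DMEM + 1% dialyzed FBS and plated on poly-L-lysine 384-well plates at 10,000 cells/well. Doxycycline HCl, prepared in plating media at 2x, was added for 20–22 hr overnight. Media was then removed and 1:20-diluted Bright-Glo luciferase reagent was added for luminescence read-out.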
compound,measurement,setting,value
"NCCc1c[nH]c2ccc(O)cc12 [5-HT, serotonin]",effect of agonist on VGS-Nb2 association to 5-HT2A,5-HT2A-RLuc,no effect
CN1CC[C@@]23c4c5ccc(O)c4O[C@@H]2[C@H](O)C=C[C@@H]3[C@@H]1C5 [(+)-morphine],SRE minimal promoter luciferase response,MRGPRX2,5 fold
same,SRF minimal promoter luciferase response,MRGPRX2,5 fold
"[3H]CN1C[C@H](C(=O)N(CC)CC)C=C2c3cccc4[nH]cc(c34)C[C@H]21 [[^3H]LSD, [N-Methyl-^3H]-Lysergic Acid Diethylamide]",BMax,5-HT2A-Gαq; 5HT2A-Gaq membrane + 5uM VGS-Nb2,1993 fmol/mg
same,BMax,"5-HT2A-Gαq; 5HT2A-Gaq membrane, vehicle",1333 fmol/mg
"C[C@H]1c2cccc(O)c2C(=O)C2=C(O)[C@]3(O)C(=O)C(C(N)=O)=C(O)[C@@H](N(C)C)[C@@H]3[C@@H](O)[C@@H]21 [DOX, doxycycline]",sensitivity of R7 consensus tTA to doxycycline in TETO7-Rluc reporter,R7 tTA,completely resistant

# — article PMC6660416 (Cell, 2019)
